Experimental data published in ChEMBL document CHEMBL1143720, “Vasorelaxant activity of diterpenes from Croton zambesicus and synthetic trachylobanes and their structure-activity relationships” (J Nat Prod, 2007).

How the values were obtained:
Aorta [1] = assay: Vasorelaxant activity against KCl-induced contraction in Wistar rat aorta at 10 ug/ml; type: functional; design: scale not given: the % may be the effect or the level left
Outline: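 Rat aortic rings at 37 °C, gassed with 95% O2/5% CO2 and equilibrated 60 min; first contraction with 100 mM KCl depolarizing solution. After washing, rings were preincubated 30 min with compound at 10 µg/mL (max 3 µg/mL if poorly soluble; DMSO ≤0.1% in bath) and KCl contraction repeated. Inhibition versus the control contraction after 40 min incubation; mean ± SEM of n.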

HeLa = assay: Cytotoxicity against human HeLa cells by MTT method; type: cell-based
Outline: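 HeLa human cervix carcinoma cells; viability by MTT colorimetric assay. Absorbance expressed as percent of control, with camptothecin as positive control. IC50 given as mean ± SEM.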

Aorta [2] = assay: Vasorelaxant activity against KCl-induced contraction in Wistar rat aorta; type: functional, tissue-based
Outline: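 Endothelium-intact aortic rings in physiological solution at 37 °C, gassed with 95% O2/5% CO2 and equilibrated 60 min. Compound added cumulatively (10^-6 to 10^-4 M; 0.3–3 or 0.3–10 µg/mL by solubility) on the plateau of 100 mM KCl depolarizing contraction. Response taken as % of initial KCl contraction. IC50 from sigmoidal fit, 95% CI, 3–6 determinations.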

Structure (SMILES): C=C1[C@H]2CC[C@@]34C(=O)C5[C@H](C[C@H]3[C@]2(C)CC[C@@H]1Br)[C@]5(C)C4=O
- Activity (Aorta [1]): 65.5%
- IC50 (HeLa): > 150 µM

Structure (SMILES): C=C1[C@H]2CC[C@@]34C(=O)C5[C@H](C[C@H]3[C@]2(C)CC[C@@H]1O)[C@]5(C)C4=O
- Activity (Aorta [1]): 83.9%
- IC50 (HeLa): > 150 µM

Structure (SMILES): C=C[C@@]1(C)CC[C@H]2C(=CC[C@H]3C(C)(C)[C@@H](O)CC[C@]23C)C1 [ISOPIMARANE]
- Activity (Aorta [1]): 54.6%
- IC50 (Aorta [2]): 46.2 µM
- IC50 (HeLa): 87.8 µM

Structure (SMILES): CC1(C)CCC[C@]2(C)[C@@H]1CC[C@@]13[C@H](O)C4[C@H](C[C@@H]21)[C@]4(C)[C@H]3O
- Activity (Aorta [1]): 73.4%
- IC50 (HeLa): > 150 µM

Structure (SMILES): CC1(C)CCC[C@]2(C)[C@@H]1CC[C@@]13C(=O)C4[C@H](C[C@H]12)[C@]4(C)C3=O
- Activity (Aorta [1]): 14.5%
- IC50 (Aorta [2]): 5.8 µM
- IC50 (HeLa): 118 µM

Structure (SMILES): CC1(C)CCC[C@]2(C)[C@@H]1CC[C@@]13C(=O)C4[C@H](C[C@@H]21)[C@]4(C)[C@H]3O
- Activity (Aorta [1]): 17.9%
- IC50 (Aorta [2]): 4.65 µM
- IC50 (HeLa): 138 µM

Structure (SMILES): C[C@]12CCC(=O)[C@@](C)(CO)[C@@H]1CC[C@]13C(=O)C4[C@@H](C[C@@H]12)[C@]4(C)C3=O
- Activity (Aorta [1]): 93.1%

Structure (SMILES): C[C@@]1(C(O)CO)CC[C@@H]2C(O)(C1)C(O)C[C@H]1[C@@]2(C)CC[C@H](O)[C@]1(C)CO (some centres not stated)
- IC50 (Aorta [2]): > 80 µM

Structure (SMILES): CC1(C)C(=O)CC[C@@]2(C)[C@H]1CC[C@]13C(=O)C4[C@@H](C[C@@H]12)[C@]4(C)C3=O
- Activity (Aorta [1]): 91.4%
- IC50 (HeLa): > 150 µM

Structure (SMILES): CC[C@@]1(O)C(=O)OCc2c1cc1n(c2=O)Cc2cc3ccccc3nc2-1 [CAMPTOTHECIN]
- IC50 (HeLa): 0.5 µM

Structure (SMILES): CC1(C)C(=O)CC[C@]2(C)[C@@H]1CC[C@@]13C(=O)C4[C@H](C[C@@H]21)[C@]4(C)[C@H]3O
- Activity (Aorta [1]): 92.7%
- IC50 (HeLa): > 150 µM

Structure (SMILES): C[C@@]12CCC(=O)[C@](C)(CBr)[C@H]1CC[C@@]13C(=O)C4[C@H](C[C@H]12)[C@]4(C)C3=O
- Activity (Aorta [1]): 71.8%
- IC50 (HeLa): > 150 µM

Structure (SMILES): CC1(C)CCC[C@]2(C)[C@H]3C[C@@H]4C5C(=O)[C@]3(CC[C@@H]12)[C@@H](O)[C@]54C
- Activity (Aorta [1]): 22.1%
- IC50 (Aorta [2]): 9.1 µM
- IC50 (HeLa): > 150 µM

Structure (SMILES): C[C@@]12CC[C@H](O)[C@](C)(CO)[C@H]1CC[C@@]13CC4[C@H](C[C@H]12)[C@]4(C)C3
- IC50 (Aorta [2]): > 80 µM
- IC50 (HeLa): 64 µM

Structure (SMILES): C[C@@H]1C[C@@H](O)[C@H]2[C@@](C)(CO)CCC[C@]2(C)[C@@]1(O)CCc1ccoc1 [MARRUBENOL]
- Activity (Aorta [1]): 7.9%
- IC50 (Aorta [2]): 10 µM

Structure (SMILES): C[C@@]12CCC(=O)[C@](C)(CO)[C@H]1CC[C@@]13CC4[C@H](C[C@H]12)[C@]4(C)C3
- Activity (Aorta [1]): 17%
- IC50 (Aorta [2]): 6.3 µM
- IC50 (HeLa): 40.4 µM

Structure (SMILES): CO[C@]1(C)[C@@H](Br)CC[C@@]2(C)[C@@H]3C[C@H]4C5C(=O)[C@@]3(CC[C@@H]21)C(=O)[C@]54C
- Activity (Aorta [1]): 33%
- IC50 (Aorta [2]): 12.3 µM
- IC50 (HeLa): > 150 µM

Structure (SMILES): CC1(C)C(=O)CC[C@@]2(C)[C@@H]3C[C@@H]4[C@@H]5C[C@@]3(CC[C@@H]12)C[C@@]45C
- Activity (Aorta [1]): 65.6%
- IC50 (Aorta [2]): > 80 µM
- IC50 (HeLa): 33.5 µM

Structure (SMILES): CC1(C)C(=O)CC[C@]2(C)[C@H]3C[C@@H]4C5C(=O)[C@]3(CC[C@@H]12)[C@H](I)[C@]54C
- Activity (Aorta [1]): 95.7%
- IC50 (HeLa): > 150 µM

Structure (SMILES): CC1(C)C(=O)CC[C@]2(C)[C@H]3C[C@@H]4C5C(=O)[C@]3(CC[C@@H]12)[C@@H](O)[C@]54C
- Activity (Aorta [1]): 90%
- IC50 (HeLa): > 150 µM

Structure (SMILES): C=C1[C@H]2CC[C@@]34C(=O)C5[C@H](C[C@H]3[C@]2(C)CC[C@@H]1Cl)[C@]5(C)C4=O
- Activity (Aorta [1]): 28.5%
- IC50 (Aorta [2]): 9.75 µM
- IC50 (HeLa): > 150 µM

Structure (SMILES): C/C(=C\CO)CCC[C@H](C)CCC[C@H](C)CCCC(C)C [TRANS-PHYTOL]
- Activity (Aorta [1]): 81.4%
- IC50 (Aorta [2]): > 80 µM
- IC50 (HeLa): 46.6 µM

Structure (SMILES): CC1(C)CCC[C@]2(C)[C@@H]1CC[C@@]13[C@H](O)C[C@](C)(CC[C@@H]21)[C@H]3O
- Activity (Aorta [1]): 52.2%
- IC50 (HeLa): > 150 µM

Structure (SMILES): C[C@@H]1C(=O)[C@]23CC[C@H]4C(C)(C)C(=O)CC[C@]4(C)[C@H]2C[C@@H]1CC3=O
- Activity (Aorta [1]): 87.9%
- IC50 (HeLa): > 150 µM

Structure (SMILES): CC(C)(C)[Si](C)(C)O[C@@]12CC[C@@]3(C)[C@@H](CC[C@]45C(=O)C6[C@@H](C[C@@H]43)[C@@]6(C)C5=O)[C@]1(C)C2
- IC50 (HeLa): > 150 µM

Structure (SMILES): C=C1CCC[C@]2(C)[C@@H]1CC[C@@]13C(=O)C4[C@H](C[C@H]12)[C@]4(C)C3=O
- Activity (Aorta [1]): 9.2%
- IC50 (Aorta [2]): 3.5 µM
- IC50 (HeLa): 128 µM

Structure (SMILES): CC1(C)[C@H]2CC[C@@]34CC5[C@H](C[C@H]3[C@]2(C)CC[C@@H]1O)[C@]5(C)C4
- Activity (Aorta [1]): 67.3%
- IC50 (Aorta [2]): > 80 µM
- IC50 (HeLa): 25.3 µM

Structure (SMILES): CC1=CCC[C@]2(C)[C@@H]1CC[C@@]13C(=O)C4[C@H](C[C@H]12)[C@]4(C)C3=O
- IC50 (HeLa): 125 µM

Structure (SMILES): CC1(C)CCC[C@]2(C)[C@H]3C[C@@H]4C5C(=O)[C@]3(CC[C@@H]12)[C@H](I)[C@]54C
- Activity (Aorta [1]): 37.4%
- IC50 (HeLa): 150 µM

Structure (SMILES): CC1(C)C(=O)CC[C@]2(C)[C@@H]1CC[C@@]13C(=O)C4[C@H](C[C@H]12)[C@]4(C)C3=O
- Activity (Aorta [1]): 84.4%
- IC50 (HeLa): > 150 µM

Structure (SMILES): CC1(C)[C@H](O)CC[C@]2(C)[C@@H]1CC[C@@]13C(=O)C4[C@H](C[C@@H]21)[C@]4(C)[C@H]3O
- Activity (Aorta [1]): 90.3%
- IC50 (HeLa): > 150 µM

Structure (SMILES): C=C1C[C@]23CC[C@H]4C(C)(C)C(=O)CC[C@]4(C)[C@H]2C[C@@H]1CC3=O
- Activity (Aorta [1]): 60.6%
- IC50 (HeLa): > 150 µM

Structure (SMILES): CC1(C)CCC[C@]2(C)[C@H]3CC[C@]4(C)CC(=O)[C@]3(CC[C@@H]12)[C@H]4O
- Activity (Aorta [1]): 40.7%
- IC50 (HeLa): 153 µM
